Active and inactive are the calls of the source.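 The calls were made as follows, unless noted: active = a full or partial loss of lipid-probe fluorescence in the fish gall bladder, intestine or both, judged by eye; inactive = no fluorescence loss, or compound toxic to the fish.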

13 molecules from PubChem BioAssay can be followed below.

Experiment [1] in a line: inhibitors of TNFa-induced NFkB p65 translocation, primary screen, imaging, HUVEC, MLSMR starter and 10KST1 sets (AID 438;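 active = inhibition above 20% together with a positive visual image hit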;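 also: compound added about 3h40 before a 20 min TNFalpha stimulation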;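 as to inhibition: signal is the nuclear over cytoplasmic p65 intensity ratio per well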). Particulars: HUVEC TNFa-induced p65 nuclear translocation; cell count: measured here: nuclei count (cytotoxicity indicator), at 2.08 µM; inhibition: at 2 µM, stronger effect = higher value, 0% TNFa-plus-vehicle, 100% no-TNFa wells.
Experiment [2] in a line: endothelial E-selectin expression blockers – imaging, HUVEC, immunofluorescence, MLSMR starter and 10KST1 sets, primary screen (AID 487;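 active = visually confirmed hit in the image check and inhibition above 20%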;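 as to inhibition: signal is fraction of cell area covered by stained E-selectin grains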;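 as to nuclei count: 100% = median nuclei count of all wells on the same plate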). The settings on record: HUVEC TNFalpha-induced E-selectin immunofluorescence imaging, at 2 µM; inhibition: stronger effect = higher value; nuclei count: measured here: cell number, toxicity.
Experiment [3] is described as follows: Primary imaging screen for DUSP6 inhibitors that restore phospho-Erk in transfected HeLa cells, chemical complementation (AID 609;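 active = compounds giving at least 50% inhibition in the cell-based MKP-3 phosphatase rescue imaging test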;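 as to inhibition: phospho-Erk level distribution per well compared with pooled transfected vehicle control wells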). Particulars: HeLa MKP-3 transfected, phospho-Erk imaging KS statistic, at 10 µM, cells stimulated with TPA for 15 min.
Experiment [4] addresses Dual specificity protein phosphatase 6 (Homo sapiens) (UniProt Q16828). The experiment is described as above. Particulars: HeLa MKP-3 transfected, phospho-Erk imaging KS statistic; at 10 µM; stronger effect = higher value; cells stimulated with TPA for 15 min.
Experiment [5] has as its target Voltage-gated potassium channel subunit beta-2 (Rattus norvegicus) (UniProt P62483). The experiment can be described thus: inhibitors of rat Kvbeta2 reductase activity – biochemical, NADPH fluorescence, primary screen (AID 622;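 active = fluorescence slope higher than the sample average by over 3 SD, cut at about -0.22 in these data, passing the limit was not always enough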;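 also: slope of raw intensity against log time taken from 70 to 1610 s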). The settings on record: recombinant KvBeta, 4-cyanobenzaldehyde reduction, at 10 µM, stronger effect = higher value.
Experiment [6] has the same target. The experiment can be described thus: enhancers of rat Kvbeta2 NADPH turnover – biochemical, NADPH fluorescence, primary screen (AID 623;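 active = NADPH fluorescence slope more negative than the mean of all samples by about 3 SD, 99.7% confidence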;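 also: fluorescence intensity change per second fitted from 20 to 320 s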). The settings on record: Recombinant KvBeta, NADPH fluorescence decrease slope, 10 min; at 10 µM; stronger effect = lower value.
The target of experiment [7] is Alpha-2C adrenergic receptor (Homo sapiens) (UniProt P18825). The experiment can be described thus: compounds altering alpha2C-coupled GIRK flux – cell-based, HEK293 alpha2C/GIRK1/2, thallium flux, primary screen (AID 624;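 active = fluorescence slope after compound addition differing from the mean of all screened samples at 99.7% confidence, in either direction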;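 also: slope of fluorescence ratio to pre-addition baseline per second over 15 to 24 s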). The settings on record: thallium flux BTC fluorescence, at 10 µM, actives lie on both sides.
Alpha-2C adrenergic receptor (Homo sapiens), sequence (P18825 whole entry, looked up): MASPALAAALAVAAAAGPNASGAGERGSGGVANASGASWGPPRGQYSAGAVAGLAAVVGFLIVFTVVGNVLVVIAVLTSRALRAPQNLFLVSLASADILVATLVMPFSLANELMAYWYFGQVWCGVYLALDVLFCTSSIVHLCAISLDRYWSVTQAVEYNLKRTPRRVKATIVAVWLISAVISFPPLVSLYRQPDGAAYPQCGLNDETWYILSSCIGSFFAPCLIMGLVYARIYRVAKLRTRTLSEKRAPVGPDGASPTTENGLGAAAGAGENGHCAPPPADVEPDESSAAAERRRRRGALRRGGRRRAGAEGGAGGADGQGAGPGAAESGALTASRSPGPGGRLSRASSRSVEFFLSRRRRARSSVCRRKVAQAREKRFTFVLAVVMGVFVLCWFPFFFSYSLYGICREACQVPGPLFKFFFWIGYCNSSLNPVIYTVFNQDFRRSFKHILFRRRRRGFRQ
Experiment [8] can be described thus: inhibitors of larval lipid processing in zebrafish, primary screen, whole organism, PED6 fluorescence, gall bladder and intestine (AID 686).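 Also: larvae 5 to 7 days old with five fish per well; signal comes from phospholipase A2 cleavage of quenched PED6 carried via bile; overnight exposure to compound and PED6 before scoring.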 Particulars: Zebrafish larvae PED6 lipid processing, fluorescence scoring; screened at 20 µM (by protocol). In outline: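 Also added: quenched phospholipase substrate PED6, 100 nM final, ingested by larvae; System: zebrafish larvae, 5-7 d; Quantity: 5 larvae per well; Compound: 20 µM single dose; Schedule: overnight compound and PED6 incubation; Read-out: visual per-well fluorescence inhibition score; Measured by: By-eye fluorescence microscopy; Medium: E3.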

The nature of experiment [9]: loss of swimming-algae plug formation – whole organism, Chlamydomonas reinhardtii, WT vs cilia-less mutant, absorbance, 96-well, primary screen (AID 463189;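 active = inhibition at or above 50% relative to wild type and mutant plate controls; inactive = inhibition below 50%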;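 also: 0% = wild type cc124 cells in DMSO and 100% = ciliumless bld1 mutant cells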). The settings on record: Chlamydomonas reinhardtii gravitaxis, OD600 absorbance, 2 days; at 10 µM; stronger effect = higher value.
Setting [10] is: measured here: cell density z-score.
The mark [11] stands for this setting: measured here: nuclear c-Myc green intensity z-score.
Where [12] appears, read: measured here: nuclear pErk red intensity z-score, stronger effect = higher value.

Voltage-gated potassium channel subunit beta-2 (Rattus norvegicus), sequence (P62483 whole entry, looked up): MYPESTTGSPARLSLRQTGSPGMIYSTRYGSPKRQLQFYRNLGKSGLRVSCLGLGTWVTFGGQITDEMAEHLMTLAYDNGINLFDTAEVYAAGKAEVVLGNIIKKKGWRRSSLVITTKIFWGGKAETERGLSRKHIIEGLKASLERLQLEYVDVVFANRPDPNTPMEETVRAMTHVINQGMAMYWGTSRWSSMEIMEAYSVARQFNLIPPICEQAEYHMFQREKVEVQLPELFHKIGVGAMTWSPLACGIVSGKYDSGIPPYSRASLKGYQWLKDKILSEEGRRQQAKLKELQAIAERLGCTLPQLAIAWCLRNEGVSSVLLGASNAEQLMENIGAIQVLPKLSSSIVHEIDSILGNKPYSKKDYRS
Dual specificity protein phosphatase 6 (Homo sapiens), sequence (Q16828 whole entry, looked up): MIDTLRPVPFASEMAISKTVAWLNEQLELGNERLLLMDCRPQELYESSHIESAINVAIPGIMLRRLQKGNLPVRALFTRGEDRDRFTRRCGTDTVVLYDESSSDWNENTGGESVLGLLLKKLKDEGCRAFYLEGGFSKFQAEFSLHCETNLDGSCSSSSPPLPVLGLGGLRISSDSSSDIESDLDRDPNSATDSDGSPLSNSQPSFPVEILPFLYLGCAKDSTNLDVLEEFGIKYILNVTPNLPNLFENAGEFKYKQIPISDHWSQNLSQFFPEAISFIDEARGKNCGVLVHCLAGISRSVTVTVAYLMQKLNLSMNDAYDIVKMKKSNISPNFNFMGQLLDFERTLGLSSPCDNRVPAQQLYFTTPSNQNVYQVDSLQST

Broadly, the inhibition is the change of the read-out against control, counted positive when it falls. Regarding `COc1ccc(CNC(=O)c2c(C)cc(=O)oc2C)cc1OC`, the cell count in [1] worked out at 446. Besides, the inhibition in experiment [1] was 1.8% (inactive); in experiment [2], -121% (inactive); in experiment [4], -1.12% (inactive); in [9], -7.01% (inactive). The molecule further displayed a nuclei count in experiment [2] of 167%. For the same molecule, the z-score in experiment [3] (setting [10]) is 0.057; in [3] (setting [11]), 0.328; in experiment [3] (setting [12]), 1.22. In [5], the fluorescence slope is -0.427 (inactive). In experiment [6], the NADPH fluorescence slope is -4.8e-05 (inactive). Further, in [7], the slope was 0.00518 (inactive). Further, in experiment [8], the result was inactive.

On to `c1ccc(C2Nc3ccccc3-c3nc4ccccc4n32)nc1` (centres undefined), for which the cell count in experiment [1] stood at 467. The inhibition in [1] was 5.5% (inactive); in experiment [2], -27.5% (inactive); in [4], 12.3% (inactive); in experiment [9], -35.3% (inactive). The nuclei count in [2] was 101%. Also, the z-score is -0.673 in [3] (setting [10]), 0.738 in experiment [3] (setting [11]) and -0.0231 in experiment [3] (setting [12]). In experiment [5], the fluorescence slope is -0.495 (inactive). For the same molecule, in [6], the NADPH fluorescence slope was -1.1e-05 (inactive). Further, the slope in experiment [7] is 0.00682 (inactive). The molecule was classed as inactive in experiment [8].

In the case of `Cc1cc(Cl)ccc1OCC(=O)OC(C)C(=O)N(C)C` (centres undefined), the cell count in [1] is 356. Besides, the inhibition in experiment [1] was -24% (inactive); in [2], -194% (inactive); in [4], 5.26% (inactive); in [9], 7.97% (inactive). The molecule also yielded a nuclei count in experiment [2] of 168%. Moreover, the z-score in [3] (setting [10]) was 1.09; in experiment [3] (setting [11]), 0.169; in experiment [3] (setting [12]), -0.845. Further, in experiment [5], the fluorescence slope is -0.439 (inactive). For the same molecule, the NADPH fluorescence slope in experiment [6] is -0.000171 (inactive). Also, in [7], the slope is 0.00631 (inactive). In addition, in [8], the molecule was called inactive.

In the case of `CCOC(=O)CSc1nc(-c2ccncc2)ccc1C#N`, the cell count in experiment [1] amounted to 688. Moreover, the inhibition was -16.1% (inactive) in [1], -23.4% (inactive) in experiment [2], -3.95% (inactive) in [4] and -7.15% (inactive) in experiment [9]. The molecule further registered a nuclei count in [2] of 174%. Further, the z-score was -1.46 in [3] (setting [10]), -0.434 in [3] (setting [11]) and 0.758 in [3] (setting [12]). In addition, the fluorescence slope in experiment [5] is -0.355 (inactive). In [6], the NADPH fluorescence slope was -2e-05 (inactive). In experiment [7], the slope was 0.00882 (inactive). Further, the molecule was classed as inactive in experiment [8].

`Cc1nc(SCC(N)=O)[nH]c(=O)c1Cc1ccc(OC(C)C)cc1`: the cell count in [1] stood at 585. For the same molecule, the inhibition in experiment [1] was 5.2% (inactive); in [2] it was 22.1% (inactive); in experiment [4], 3.5% (inactive); in experiment [9] it was -1.58% (inactive). For the same molecule, the nuclei count in experiment [2] came out at 150%. Also, the z-score is -0.515 in [3] (setting [10]), 0.503 in experiment [3] (setting [11]) and 0.0528 in [3] (setting [12]). In addition, the fluorescence slope in experiment [5] was -0.331 (inactive). Besides, the NADPH fluorescence slope in experiment [6] is 2.9e-05 (inactive). Further, the slope in experiment [7] was 0.00497 (inactive). The call in experiment [8] was inactive.

Take `O=C(c1ccccc1F)N1CCC(N2CCCCCC2)CC1`: the cell count in experiment [1] was 332. The inhibition in experiment [1] is -3.1% (inactive); in [2] it was -138% (inactive); in [4], 15.1% (inactive); in [9], 50.6% (active). The same molecule came in with a nuclei count in experiment [2] of 95.6%. For the same molecule, the z-score in experiment [3] (setting [10]) is 0.261; in experiment [3] (setting [11]), -1.02; in experiment [3] (setting [12]), -0.289. The fluorescence slope in experiment [5] is -0.493 (inactive). For the same molecule, the NADPH fluorescence slope in experiment [6] is -1.4e-05 (inactive). In addition, the slope in experiment [7] is 0.00789 (inactive). For the same molecule, the molecule was called inactive in experiment [8].

Take `Cc1cc(=O)oc2cc(OCCSCCN3CCOCC3)ccc12`: the cell count in [1] was 382. The inhibition was -4.7% (inactive) in experiment [1], -171% (inactive) in [2], 15.1% (inactive) in [4] and -5.19% (inactive) in [9]. Further, the nuclei count in experiment [2] stood at 162%. Also, the z-score in experiment [3] (setting [10]) was found to be 1.19; in experiment [3] (setting [11]) it was 0.929; in experiment [3] (setting [12]) it was 0.186. In addition, the fluorescence slope in experiment [5] was -0.358 (inactive). Moreover, the NADPH fluorescence slope in experiment [6] was -6.2e-05 (inactive). Moreover, the slope in experiment [7] was 0.00648 (inactive). In addition, the call in [8] was inactive.

Take `COc1cccc(CNc2ccc(Br)cn2)c1O`: the cell count in experiment [1] came to 544. In addition, the inhibition in experiment [1] is -3.4% (inactive); in [2], -2.4% (inactive); in experiment [4], 3.5% (inactive); in experiment [9] it was 6.48% (inactive). In experiment [2], this molecule yielded a nuclei count of 167%. Besides, the z-score was -0.809 in experiment [3] (setting [10]), -0.901 in experiment [3] (setting [11]) and -0.106 in experiment [3] (setting [12]). The fluorescence slope in experiment [5] is -0.316 (inactive). The NADPH fluorescence slope in [6] is 1.4e-05 (inactive). For the same molecule, in [7], the slope was 0.00431 (inactive). Also, in [8], the outcome was inactive.

As to `CCCOc1cccc(C2C(C(=O)c3ccc(C)o3)=C(O)C(=O)N2CCCN(C)C)c1` (centres undefined), the cell count in experiment [1] worked out at 432. Moreover, the inhibition is 3.5% (inactive) in [1], 48.5% (inactive) in experiment [2], -11.9% (inactive) in experiment [4] and -2.38% (inactive) in [9]. The nuclei count in experiment [2] worked out at 77.5%. The z-score is -0.596 in [3] (setting [10]), -1.82 in experiment [3] (setting [11]) and 0.0129 in experiment [3] (setting [12]). In [5], the fluorescence slope was -0.45 (inactive). For the same molecule, the NADPH fluorescence slope in [6] is -9.1e-06 (inactive). Besides, in experiment [7], the slope was 0.00522 (inactive). Besides, the call in [8] was inactive.

Regarding `COCc1[nH]nc2c1C(c1cccc(OC)c1)C(C#N)=C(N)O2` (centres undefined), the cell count in experiment [1] amounted to 637. For the same molecule, the inhibition was -2.3% (inactive) in [1], -17.7% (inactive) in [2], -2.29% (inactive) in experiment [4] and 2.83% (inactive) in experiment [9]. In addition, in experiment [2], the nuclei count turned out to be 174%. Moreover, the z-score in experiment [3] (setting [10]) was 0.403; in [3] (setting [11]), -0.811; in experiment [3] (setting [12]), -1.74. Moreover, the fluorescence slope in [5] was -0.403 (inactive). Further, in [6], the NADPH fluorescence slope was -3.7e-05 (inactive). For the same molecule, the slope in experiment [7] was 0.00513 (inactive). In addition, in [8], the result was inactive.

In the case of `COC(=O)c1ccc(Cn2nnc3c(sc4nc(N5CCOCC5)c5c(c43)CCCC5)c2=O)o1`, the cell count in experiment [1] was 558. The inhibition in experiment [1] is -14.8% (inactive); in experiment [2], -101% (inactive); in experiment [4], 24.4% (inactive); in experiment [9], -3.46% (inactive). The molecule further registered a nuclei count in experiment [2] of 153%. For the same molecule, the z-score in experiment [3] (setting [10]) is 0.962; in experiment [3] (setting [11]), -1.77; in experiment [3] (setting [12]) it was -0.316. For the same molecule, in experiment [5], the fluorescence slope is -0.275 (inactive). The NADPH fluorescence slope in experiment [6] is 2.3e-06 (inactive). In addition, in experiment [7], the slope was 0.00716 (inactive). The outcome in [8] is “active; weak signal in gallbladder and intestine”.

Turning to `Cc1nc(-c2c(-c3ccc(O)cc3O)noc2C(F)(F)F)cs1`, the cell count in experiment [1] was found to be 518. Moreover, the inhibition was -18.3% (inactive) in experiment [1], -135% (inactive) in experiment [2], 20.2% (inactive) in experiment [4] and 20.1% (inactive) in experiment [9]. In addition, the nuclei count in experiment [2] came to 163%. Also, the z-score was 0.818 in [3] (setting [10]), -0.387 in experiment [3] (setting [11]) and 0.0899 in experiment [3] (setting [12]). For the same molecule, in experiment [5], the fluorescence slope was -0.468 (inactive). In experiment [6], the NADPH fluorescence slope is -0.000226 (inactive). Moreover, the slope in experiment [7] is 0.00467 (inactive). Also, the molecule was classed as inactive in experiment [8].

Take `CCOC(=O)c1c(CN2CCCCC2)oc2ccc(OC)cc12`: the cell count in [1] was determined as 344. Besides, the inhibition in experiment [1] was -9.3% (inactive); in experiment [2], -46.9% (inactive); in [4], -7.01% (inactive); in experiment [9] it was 4.54% (inactive). Also, in experiment [2], the nuclei count was found to be 142%. Besides, the values for the z-score in experiment [3] (setting [10]), in experiment [3] (setting [11]) and in [3] (setting [12]) were 0.114, 0.591 and 0.702, respectively. Moreover, in experiment [5], the fluorescence slope was -0.416 (inactive). The NADPH fluorescence slope in experiment [6] is -0.000135 (inactive). The slope in experiment [7] was 0.00729 (inactive). Further, the call in experiment [8] was inactive.
